Measurements published in ChEMBL document CHEMBL5338787, “Discovery of Novel Bruton's Tyrosine Kinase PROTACs with Enhanced Selectivity and Cellular Efficacy” (J Med Chem, 2023).
Active and inactive are the calls of the source. The calls are words filed in the database; no cut-off is given here.

Key:
[1] = target: Tyrosine-protein kinase Fes/Fps (Homo sapiens) (UniProt P07332); assay: Degradation of Fes/Fps in human TMD8 cells by measuring protein level at 111 nM for 6 hrs using label free proteomic analysis; format: cell-based
Sequence of Tyrosine-protein kinase Fes/Fps (Homo sapiens) (P07332 whole entry): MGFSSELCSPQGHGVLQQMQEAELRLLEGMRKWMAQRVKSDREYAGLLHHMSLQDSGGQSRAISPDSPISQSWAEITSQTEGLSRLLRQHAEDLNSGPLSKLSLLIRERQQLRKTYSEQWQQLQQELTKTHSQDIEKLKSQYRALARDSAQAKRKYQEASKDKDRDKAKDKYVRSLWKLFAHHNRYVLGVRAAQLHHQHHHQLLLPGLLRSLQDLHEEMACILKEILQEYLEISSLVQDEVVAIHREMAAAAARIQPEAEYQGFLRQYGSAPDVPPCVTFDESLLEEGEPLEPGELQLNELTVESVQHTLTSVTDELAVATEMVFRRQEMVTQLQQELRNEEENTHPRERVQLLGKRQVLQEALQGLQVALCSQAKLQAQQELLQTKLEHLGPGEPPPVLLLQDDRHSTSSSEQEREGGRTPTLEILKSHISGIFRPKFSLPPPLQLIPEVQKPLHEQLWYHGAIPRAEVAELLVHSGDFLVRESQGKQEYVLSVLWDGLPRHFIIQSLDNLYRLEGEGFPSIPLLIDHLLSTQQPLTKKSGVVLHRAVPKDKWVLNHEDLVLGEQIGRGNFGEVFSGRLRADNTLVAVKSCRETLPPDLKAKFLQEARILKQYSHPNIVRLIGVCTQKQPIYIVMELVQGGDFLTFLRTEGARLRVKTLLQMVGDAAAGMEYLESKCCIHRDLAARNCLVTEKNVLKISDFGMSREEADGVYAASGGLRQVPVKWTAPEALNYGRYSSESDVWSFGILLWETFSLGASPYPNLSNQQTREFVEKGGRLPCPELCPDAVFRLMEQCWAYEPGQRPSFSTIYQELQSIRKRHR
Method in brief: (§1)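 TMD8 cells (2 × 10^6) given 111 nM or DMSO for 6 h in duplicate. Lysed in 5% SDS/50 mM TEAB pH 8.5. 200 μg protein reduced (10 mM DTT, 55 °C, 30 min), alkylated (50 mM iodoacetamide), S-Trap processed, then LC-MS/MS. Label-free matched-peptide quantitation against DMSO, human UniProt; Benjamini–Hochberg-corrected p-values.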

[2] = target: Tyrosine-protein kinase Lyn (Homo sapiens) (UniProt P07948); assay: Degradation of LYN in human TMD8 cells by measuring protein level at 111 nM for 6 hrs using label free proteomic analysis; format: cell-based; method in brief: as §1
Sequence of Tyrosine-protein kinase Lyn (Homo sapiens) (P07948 2-512 limits assumed): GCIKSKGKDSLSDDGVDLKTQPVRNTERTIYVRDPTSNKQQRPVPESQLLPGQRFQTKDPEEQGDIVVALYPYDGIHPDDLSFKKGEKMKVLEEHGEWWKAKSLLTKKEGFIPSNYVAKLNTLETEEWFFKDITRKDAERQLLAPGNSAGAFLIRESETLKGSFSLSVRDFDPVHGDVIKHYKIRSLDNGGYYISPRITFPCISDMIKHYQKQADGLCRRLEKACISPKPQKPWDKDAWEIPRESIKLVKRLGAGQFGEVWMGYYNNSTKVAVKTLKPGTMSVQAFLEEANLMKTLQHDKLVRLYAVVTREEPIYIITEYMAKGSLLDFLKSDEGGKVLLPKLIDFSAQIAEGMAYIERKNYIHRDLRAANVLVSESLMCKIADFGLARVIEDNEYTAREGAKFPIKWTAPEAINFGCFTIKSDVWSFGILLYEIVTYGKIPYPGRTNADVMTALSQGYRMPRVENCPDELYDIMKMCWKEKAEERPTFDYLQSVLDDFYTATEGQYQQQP

[3] = target: Tyrosine-protein kinase HCK (Homo sapiens) (UniProt P08631); assay: Degradation of HCK in human TMD8 cells by measuring protein level at 111 nM for 6 hrs using label free proteomic analysis; format: cell-based; method in brief: as §1
Sequence of Tyrosine-protein kinase HCK (Homo sapiens) (P08631 2-526 limits assumed): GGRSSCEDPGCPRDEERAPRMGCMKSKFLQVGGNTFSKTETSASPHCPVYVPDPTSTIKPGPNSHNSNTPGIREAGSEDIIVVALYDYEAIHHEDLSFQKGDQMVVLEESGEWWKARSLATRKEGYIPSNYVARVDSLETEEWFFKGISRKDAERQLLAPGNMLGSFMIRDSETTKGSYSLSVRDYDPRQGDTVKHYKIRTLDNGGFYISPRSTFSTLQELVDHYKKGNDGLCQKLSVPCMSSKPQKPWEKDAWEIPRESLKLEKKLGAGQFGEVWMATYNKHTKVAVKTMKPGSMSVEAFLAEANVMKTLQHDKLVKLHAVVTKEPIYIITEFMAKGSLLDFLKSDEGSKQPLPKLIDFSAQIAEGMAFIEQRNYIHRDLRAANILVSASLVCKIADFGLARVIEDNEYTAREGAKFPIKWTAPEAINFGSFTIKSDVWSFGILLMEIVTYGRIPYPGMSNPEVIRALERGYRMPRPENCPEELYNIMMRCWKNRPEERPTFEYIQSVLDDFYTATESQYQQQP

[4] = target: Zinc finger protein Aiolos (Homo sapiens) (UniProt Q9UKT9); assay: Degradation of IKZF3 in human TMD8 cells by measuring protein level at 111 nM for 6 hrs using label free proteomic analysis; format: cell-based; method in brief: as §1
Sequence of Zinc finger protein Aiolos (Homo sapiens) (Q9UKT9 whole entry): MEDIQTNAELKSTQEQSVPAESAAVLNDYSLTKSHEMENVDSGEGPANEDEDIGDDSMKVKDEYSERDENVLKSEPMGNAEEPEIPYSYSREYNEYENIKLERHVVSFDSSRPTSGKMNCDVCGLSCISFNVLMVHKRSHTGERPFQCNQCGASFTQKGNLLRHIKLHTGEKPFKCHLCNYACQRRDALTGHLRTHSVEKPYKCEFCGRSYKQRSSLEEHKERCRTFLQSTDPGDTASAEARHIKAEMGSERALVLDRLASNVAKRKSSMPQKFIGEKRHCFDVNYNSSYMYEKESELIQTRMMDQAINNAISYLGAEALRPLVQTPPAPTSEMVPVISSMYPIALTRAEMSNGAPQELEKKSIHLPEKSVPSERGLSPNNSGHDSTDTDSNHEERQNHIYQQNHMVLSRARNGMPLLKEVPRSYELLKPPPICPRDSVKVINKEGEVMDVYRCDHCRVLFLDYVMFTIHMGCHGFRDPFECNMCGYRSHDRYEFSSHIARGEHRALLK

[5] = target: T1, Tyrosine-protein kinase BAZ1B (Homo sapiens) (UniProt Q9UIG0); assay: Degradation of BAZ1B in human TMD8 cells by measuring protein level at 111 nM for 6 hrs using label free proteomic analysis; format: cell-based; method in brief: as §1
T1 sequence (whole entry): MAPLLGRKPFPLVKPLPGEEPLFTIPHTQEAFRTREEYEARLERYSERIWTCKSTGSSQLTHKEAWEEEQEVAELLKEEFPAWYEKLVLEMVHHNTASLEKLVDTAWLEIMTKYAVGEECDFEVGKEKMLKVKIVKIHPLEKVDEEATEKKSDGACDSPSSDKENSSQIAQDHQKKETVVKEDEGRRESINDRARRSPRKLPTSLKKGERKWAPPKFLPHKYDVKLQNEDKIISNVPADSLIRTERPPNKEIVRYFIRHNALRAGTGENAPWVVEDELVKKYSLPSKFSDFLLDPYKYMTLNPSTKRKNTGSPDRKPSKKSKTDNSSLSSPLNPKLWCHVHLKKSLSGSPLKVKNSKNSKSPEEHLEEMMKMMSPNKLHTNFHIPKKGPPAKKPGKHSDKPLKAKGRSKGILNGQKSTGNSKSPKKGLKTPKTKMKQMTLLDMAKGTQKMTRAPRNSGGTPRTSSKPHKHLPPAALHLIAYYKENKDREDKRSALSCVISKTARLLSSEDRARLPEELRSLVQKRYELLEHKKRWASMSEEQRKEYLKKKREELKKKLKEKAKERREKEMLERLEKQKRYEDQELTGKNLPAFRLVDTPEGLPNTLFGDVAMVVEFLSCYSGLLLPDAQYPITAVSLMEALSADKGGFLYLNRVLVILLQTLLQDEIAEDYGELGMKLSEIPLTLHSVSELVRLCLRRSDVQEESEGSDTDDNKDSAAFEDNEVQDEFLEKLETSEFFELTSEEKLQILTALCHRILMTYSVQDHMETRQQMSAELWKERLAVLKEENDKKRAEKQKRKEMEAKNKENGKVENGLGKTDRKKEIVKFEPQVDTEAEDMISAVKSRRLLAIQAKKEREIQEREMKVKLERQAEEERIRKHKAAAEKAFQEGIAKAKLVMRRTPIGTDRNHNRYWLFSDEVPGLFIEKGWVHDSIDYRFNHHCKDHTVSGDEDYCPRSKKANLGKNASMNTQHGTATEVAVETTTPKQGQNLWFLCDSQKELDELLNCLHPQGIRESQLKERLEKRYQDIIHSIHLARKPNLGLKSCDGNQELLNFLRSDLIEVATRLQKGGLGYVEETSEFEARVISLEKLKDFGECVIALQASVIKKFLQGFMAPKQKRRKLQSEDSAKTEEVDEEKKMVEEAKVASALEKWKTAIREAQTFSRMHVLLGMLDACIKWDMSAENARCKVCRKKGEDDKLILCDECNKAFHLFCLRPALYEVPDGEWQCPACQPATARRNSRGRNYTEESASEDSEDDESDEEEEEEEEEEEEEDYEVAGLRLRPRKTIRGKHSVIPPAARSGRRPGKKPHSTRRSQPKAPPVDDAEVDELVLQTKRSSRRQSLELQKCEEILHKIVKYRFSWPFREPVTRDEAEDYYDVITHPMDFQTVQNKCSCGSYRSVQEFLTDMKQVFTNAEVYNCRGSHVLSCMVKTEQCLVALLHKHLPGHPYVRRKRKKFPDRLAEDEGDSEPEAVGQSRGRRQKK

[6] = target: Tyrosine-protein kinase SYK (Homo sapiens) (UniProt P43405); assay: Degradation of SYK in human TMD8 cells by measuring protein level at 111 nM for 6 hrs using label free proteomic analysis; format: cell-based; method in brief: as §1
[7] = target: T2, Protein cereblon/Tyrosine-protein kinase BTK (Homo sapiens, UniProt Q06187+Q96SW2); assay: PROTAC activity at BTK/CRBN protein protein interaction in human JeKo-1 cell assessed as degradation of BTK incubated for 17 hrs measured by Western blot analysis relative to control; format: cell-based
Method in brief: (§2)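 Ramos or JeKo-1 cells (2 × 10^6 per well) were exposed for 17 h to 3000–0.15 nM PROTAC in 3-fold steps. Cells were lysed and analysed by western blot, with BTK normalised to β-actin. DC50 and Dmax come from the dose-response; DC50 is the mean ± SD of two independent experiments.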
Target sequence in this assay (Q06187 2-659 limits assumed): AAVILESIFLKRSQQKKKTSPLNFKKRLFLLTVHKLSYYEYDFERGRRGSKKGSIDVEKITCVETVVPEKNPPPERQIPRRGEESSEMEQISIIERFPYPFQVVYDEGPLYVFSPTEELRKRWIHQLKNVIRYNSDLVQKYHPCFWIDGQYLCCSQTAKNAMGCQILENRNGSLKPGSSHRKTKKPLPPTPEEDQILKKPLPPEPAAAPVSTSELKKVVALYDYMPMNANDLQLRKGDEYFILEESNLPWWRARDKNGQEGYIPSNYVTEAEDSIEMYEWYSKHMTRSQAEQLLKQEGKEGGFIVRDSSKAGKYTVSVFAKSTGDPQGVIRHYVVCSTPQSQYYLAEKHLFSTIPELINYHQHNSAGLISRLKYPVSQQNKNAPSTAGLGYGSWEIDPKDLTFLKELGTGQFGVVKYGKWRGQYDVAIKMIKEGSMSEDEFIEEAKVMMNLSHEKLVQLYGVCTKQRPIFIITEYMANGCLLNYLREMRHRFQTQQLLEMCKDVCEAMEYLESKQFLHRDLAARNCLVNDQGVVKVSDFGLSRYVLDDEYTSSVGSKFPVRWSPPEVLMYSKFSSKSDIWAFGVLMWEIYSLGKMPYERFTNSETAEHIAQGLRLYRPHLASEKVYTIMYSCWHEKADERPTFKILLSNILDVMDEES
Target sequence in this assay (Q96SW2 whole entry partner): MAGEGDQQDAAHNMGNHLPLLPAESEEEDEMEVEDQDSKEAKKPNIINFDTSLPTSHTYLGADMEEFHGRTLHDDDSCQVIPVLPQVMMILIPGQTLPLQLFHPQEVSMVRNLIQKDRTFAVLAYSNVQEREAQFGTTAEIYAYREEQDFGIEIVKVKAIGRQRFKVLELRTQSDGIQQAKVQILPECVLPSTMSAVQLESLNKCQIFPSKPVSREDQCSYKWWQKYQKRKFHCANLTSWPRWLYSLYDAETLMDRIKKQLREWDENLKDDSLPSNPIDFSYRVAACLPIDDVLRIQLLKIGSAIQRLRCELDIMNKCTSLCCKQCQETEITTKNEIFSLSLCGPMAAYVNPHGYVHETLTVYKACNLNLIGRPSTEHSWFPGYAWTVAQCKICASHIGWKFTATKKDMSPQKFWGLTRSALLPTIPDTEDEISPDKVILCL

[8] = target: Tyrosine-protein kinase FRK (Homo sapiens) (UniProt P42685); assay: Degradation of FRK in human TMD8 cells by measuring protein level at 111 nM for 6 hrs using label free proteomic analysis; format: cell-based; method in brief: as §1
Sequence of Tyrosine-protein kinase FRK (Homo sapiens) (P42685 whole entry): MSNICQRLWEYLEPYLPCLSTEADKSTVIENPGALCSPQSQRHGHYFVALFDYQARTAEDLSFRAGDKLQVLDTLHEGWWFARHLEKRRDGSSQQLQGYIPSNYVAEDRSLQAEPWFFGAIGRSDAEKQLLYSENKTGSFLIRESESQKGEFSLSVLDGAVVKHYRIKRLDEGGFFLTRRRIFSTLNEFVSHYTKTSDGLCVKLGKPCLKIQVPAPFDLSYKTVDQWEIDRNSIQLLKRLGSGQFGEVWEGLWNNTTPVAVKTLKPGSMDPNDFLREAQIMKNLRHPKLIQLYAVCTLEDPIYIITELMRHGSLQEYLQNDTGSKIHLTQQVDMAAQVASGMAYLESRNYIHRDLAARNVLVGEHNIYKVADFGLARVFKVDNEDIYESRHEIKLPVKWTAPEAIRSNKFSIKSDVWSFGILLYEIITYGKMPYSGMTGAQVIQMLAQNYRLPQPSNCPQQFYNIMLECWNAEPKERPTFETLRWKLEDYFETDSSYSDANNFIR

[9] = target: T2, Protein cereblon/Tyrosine-protein kinase BTK; assay: PROTAC activity at BTK/CRBN protein protein interaction in human Ramos cell assessed as degradation of BTK incubated for 17 hrs measured by Western blot analysis; format: cell-based; method in brief: as §2
[10] = target: Eukaryotic peptide chain release factor GTP-binding subunit ERF3A (Homo sapiens) (UniProt P15170); assay: Degradation of […] in human TMD8 cells by measuring protein level at 111 nM for 6 hrs using label free proteomic analysis; format: cell-based; method in brief: as §1
[11] = target: T2, Protein cereblon/Tyrosine-protein kinase BTK; assay: PROTAC activity at BTK/CRBN protein protein interaction in human Ramos cell assessed as degradation of BTK incubated for 17 hrs measured by Western blot analysis relative to control; format: cell-based; method in brief: as §2
Target sequence in this assay (Q06187 2-659 limits assumed): as the sequence (Q06187 2-659 limits assumed) above
Target sequence in this assay (Q96SW2 whole entry partner): as the sequence (Q96SW2 whole entry partner) above

[12] = target: DNA-binding protein Ikaros (Homo sapiens) (UniProt Q13422); assay: Degradation of IKZF1 in human TMD8 cells by measuring protein level at 111 nM for 6 hrs using label free proteomic analysis; format: cell-based; method in brief: as §1
Sequence of DNA-binding protein Ikaros (Homo sapiens) (Q13422 whole entry): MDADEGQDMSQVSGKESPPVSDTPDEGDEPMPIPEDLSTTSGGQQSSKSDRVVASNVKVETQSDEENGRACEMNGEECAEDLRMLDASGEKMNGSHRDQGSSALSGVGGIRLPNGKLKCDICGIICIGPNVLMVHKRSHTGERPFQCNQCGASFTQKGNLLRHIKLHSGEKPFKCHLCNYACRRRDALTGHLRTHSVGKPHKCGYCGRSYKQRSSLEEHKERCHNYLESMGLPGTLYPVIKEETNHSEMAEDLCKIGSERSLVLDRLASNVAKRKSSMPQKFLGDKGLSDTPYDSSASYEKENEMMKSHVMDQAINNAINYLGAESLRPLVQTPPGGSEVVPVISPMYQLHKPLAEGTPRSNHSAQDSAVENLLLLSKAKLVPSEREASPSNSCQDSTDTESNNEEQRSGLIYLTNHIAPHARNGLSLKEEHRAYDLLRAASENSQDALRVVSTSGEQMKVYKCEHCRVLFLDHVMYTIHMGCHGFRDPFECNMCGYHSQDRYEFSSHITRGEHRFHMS

[13] = target: T2, Protein cereblon/Tyrosine-protein kinase BTK; assay: PROTAC activity at BTK/CRBN protein protein interaction in human Ramos cell assessed as degradation of BTK incubated at 111 nM for 17 hrs in presence of -iberdomide at 20 uM measured by Western blot analysis
Target sequence in this assay (Q06187 2-659 limits assumed): as the sequence (Q06187 2-659 limits assumed) above
Target sequence in this assay (Q96SW2 whole entry partner): as the sequence (Q96SW2 whole entry partner) above

[14] = test system: TMD8; assay: Cytotoxicity against human TMD8 cells incubated for 48 hrs by celltitre glo 2.0 assay; format: functional, cell-based; details: TMD8, 48 h

Row | Activity [1] | Activity [2] | Activity [3] | Activity [4] | Activity [5] | Activity [6] | Emax [7] [%] | Activity [8] | DC50 [9] [nM] | Activity [10] | Emax [11] [%] | Activity [12] | Activity [13] | SMILES | IC50 [14] [nM]
1 | inactive | inactive | inactive | inactive | inactive | inactive | 97 | inactive | 1.7 | inactive | 96.2 | inactive |  | C[C@H]1CN(C(=O)COc2cccc3c2C(=O)N(C2CCC(=O)NC2=O)C3=O)CCN1c1ccc(Nc2cc(-c3ccnc(N4CCn5c(cc6c5CC(C)(C)C6)C4=O)c3CO)cn(C)c2=O)nc1 (stereo partly specified) | 
2 | inactive | inactive | inactive | Active | inactive | inactive | 95.7 | inactive | 0.5 | inactive | 97.1 | Active | inactive | C[C@H]1CN(C(=O)CNc2cccc3c2C(=O)N(C2CCC(=O)NC2=O)C3=O)CCN1c1ccc(Nc2cc(-c3ccnc(N4CCn5c(cc6c5CC(C)(C)C6)C4=O)c3CO)cn(C)c2=O)nc1 (stereo partly specified) | 1.4
